Measurements published in article PMC7001660 (Molecular cell, 2019).

Test system: M2 anti-FLAG antibody
Assay: Prot-MaP on-chip limit of detection
Format: binding, mouse
Details: for fluorescence signal relative to WT: quantified fluorescence medians across M2 concentrations, Fig. 2B
Outline: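 Run at 25°C: M2 at 1, 3.2, 10, 32, 100nM (45 min each), each followed by wash and 35nM Alexa555 anti-mouse secondary (37 min). Zero-primary secondary gives baseline. Per-variant cluster medians used; threshold 3σ above negative-set mean; LoD by inter/extrapolation.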

Row | Sequence | fluorescence signal relative to WT | fold lower LoD than WT (LoD of WT FLAG (DYKDDDDK) relative to variant)
1 | DYKDDDDKGDYKDHD [2xFLAG, reference compound] | much higher signal than WT | 
2 | DYKDEDLL [superFLAG] | much higher signal than WT | 7.9 fold
